In ChEMBL document CHEMBL1629450, “Design, synthesis, and evaluation of dibenzo[c,h][1,6]naphthyridines as topoisomerase I inhibitors and potential anticancer agents” (J Med Chem, 2010):
Calls of active or inactive are those of the source. No cut-off for these calls is given here.

Experiments:
[1] = biological target: T1, DNA topoisomerase 1 (Homo sapiens) (UniProt P11387); assay: Inhibition of human topoisomerase 1 assessed as induction of DNA damage using 161 base-pair fragment form pBluescript SK(-) phagemid DNA substrate by DNA cleavage assay
T1 sequence (whole entry): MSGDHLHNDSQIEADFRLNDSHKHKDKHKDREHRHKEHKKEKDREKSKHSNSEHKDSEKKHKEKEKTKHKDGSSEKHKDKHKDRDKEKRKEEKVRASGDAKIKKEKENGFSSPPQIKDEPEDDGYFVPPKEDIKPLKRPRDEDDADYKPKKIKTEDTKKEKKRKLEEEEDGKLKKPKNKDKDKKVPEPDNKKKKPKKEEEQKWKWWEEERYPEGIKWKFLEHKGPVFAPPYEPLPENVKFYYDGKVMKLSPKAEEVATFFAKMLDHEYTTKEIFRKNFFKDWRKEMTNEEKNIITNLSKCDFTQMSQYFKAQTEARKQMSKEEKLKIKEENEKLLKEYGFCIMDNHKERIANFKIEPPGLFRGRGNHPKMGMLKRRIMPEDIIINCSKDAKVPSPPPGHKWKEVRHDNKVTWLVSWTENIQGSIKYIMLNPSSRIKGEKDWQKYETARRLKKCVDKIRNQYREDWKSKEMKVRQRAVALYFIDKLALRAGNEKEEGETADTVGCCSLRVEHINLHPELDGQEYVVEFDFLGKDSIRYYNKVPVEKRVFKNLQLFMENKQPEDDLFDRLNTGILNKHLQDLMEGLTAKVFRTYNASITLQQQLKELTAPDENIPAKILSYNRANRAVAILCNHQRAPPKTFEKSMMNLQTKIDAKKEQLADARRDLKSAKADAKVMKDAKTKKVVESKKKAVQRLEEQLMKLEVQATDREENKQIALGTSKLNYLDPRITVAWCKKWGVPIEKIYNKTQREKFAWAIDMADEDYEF
Outline: (§1)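 Baculovirus-purified human recombinant Top1 with 161 bp PvuII/HindIII fragment of pBluescript SK(-), 3'-end labeled at HindIII site with [α-32P]-dGTP by Klenow fill-in (~50 000 dpm/reaction). Incubated with drug, four 10-fold dilutions from 100 μM, 30 min at 22 °C. Stopped with 0.5% SDS (final), resolved on denaturing 16% polyacrylamide/7 M urea gels. Cleavage scored semiquantitatively.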

MCF7 = assay: Antiproliferative activity against human MCF7 cells after 48 hrs by SRB assay; format: functional; conditions: MCF7, 48 h
UACC-62 = assay: Antiproliferative activity against human UACC62 cells after 48 hrs by SRB assay; format: functional; conditions: UACC-62, 48 h
[2] = Antiproliferative activity against human OVACR3 cells after 48 hrs by SRB assay; format: functional; conditions: OVACR3, 48 h
[3] = Antiproliferative activity against human RPMI18226 cells after 48 hrs by SRB assay; format: functional; conditions: RPMI18226, 48 h
K562 = assay: Antiproliferative activity against human K562 cells after 48 hrs by SRB assay; format: functional; conditions: K562, 48 h
SN12C = assay: Antiproliferative activity against human SN12C cells after 48 hrs by SRB assay; format: functional
HOP-62 = assay: Antiproliferative activity against human HOP62 cells after 48 hrs by SRB assay; format: functional; conditions: HOP-62, 48 h
UO-31 = assay: Antiproliferative activity against human UO31 cells after 48 hrs by SRB assay; format: functional; conditions: UO-31, 48 h
COLO 205 = assay: Antiproliferative activity against human COLO205 cells after 48 hrs by SRB assay; format: functional; conditions: COLO 205, 48 h
HCT-116 = assay: Antiproliferative activity against human HCT116 cells after 48 hrs by SRB assay; format: functional; conditions: HCT-116, 48 h
DU-145 = assay: Antiproliferative activity against human DU145 cells after 48 hrs by SRB assay; format: functional; conditions: DU-145, 48 h
SF-539 = assay: Antiproliferative activity against human SF539 cells after 48 hrs by SRB assay; format: functional; conditions: SF-539, 48 h
IGROV-1 = assay: Antiproliferative activity against human IGROV1 cells after 48 hrs by SRB assay; format: functional; conditions: IGROV-1, 48 h
[4] = biological target: T1, DNA topoisomerase 1 (Homo sapiens); assay: Inhibition of human topoisomerase 1 assessed as induction of DNA cleavage at base-pair 119 using 161 base-pair fragment form pBluescript SK(-) phagemid DNA substrate by DNA cleavage assay; outline: as §1
[5] = Solubility of the compound in chloroform solvent; format: physicochemical
[6] = Solubility of the compound in methanol solvent; format: physicochemical
[7] = Solubility of the compound in dimethyl sulfoxide solvent; format: physicochemical
[8] = biological target: T1, DNA topoisomerase 1 (Homo sapiens); assay: Inhibition of human topoisomerase 1 assessed as induction of DNA cleavage at base-pair 97 using 161 base-pair fragment form pBluescript SK(-) phagemid DNA substrate by DNA cleavage assay; outline: as §1

With `COc1cc2c(Cl)nc3c4ccccc4nc(Cl)c3c2cc1OC` the inhibition [1] was “inactive”.

With `C=CCn1c(=O)c2cc(OC)c(OC)cc2c2c(=O)[nH]c3ccccc3c21` the inhibition [1] was “inactive”.

For `COc1cc2c(=O)n(CCCO)c3c4ccccc4[nH]c(=O)c3c2cc1OC`, the inhibition [1] was “inactive”.

`COc1cc2c3c(n(C)c(=O)c2cc1OC)-c1cc2c(cc1C3=O)OCO2` showed a GI50 (MCF7) of 1.9 µM, a GI50 (UACC-62) of 0.6 µM and a GI50 [2] of 22.4 µM. The GI50 [3] was greater than 100 µM, the GI50 (K562) was 6 µM and the GI50 (SN12C) was 25.7 µM. The GI50 (HOP-62) was 2.8 µM, the GI50 (UO-31) was 1.7 µM and the GI50 (COLO 205) was greater than 100 µM. It also gave a GI50 (HCT-116) of 11.5 µM, a GI50 (DU-145) of 4.8 µM and a GI50 (SF-539) of 1.7 µM. It also gave a GI50 (IGROV-1) of 0.01 µM.

In the case of `COc1cc2c(=O)n(C)c3c4ccccc4[nH]c(=O)c3c2cc1OC`, the inhibition [1] is reported as “inactive”.

With `COc1cc2c(OC)nc3c4ccccc4nc(OC)c3c2cc1OC` the inhibition [1] was “inactive”.

In the case of `COc1cc2c(=O)n(CCCN3CCOCC3)c3c4ccccc4nc(Cl)c3c2cc1OC`, the GI50 (MCF7) is reported as 0.4 µM, the inhibition [4] is reported as “Active” and the inhibition [1] is reported as “Active”. For the same compound, the solubility [5] was “soluble”, the GI50 (UACC-62) was 6.8 µM and the solubility [6] was “soluble”. For the same compound, the GI50 [2] was 6.3 µM, the GI50 [3] was 0.1 µM and the solubility [7] was “soluble”. For the same compound, the GI50 (K562) was 0.2 µM, the inhibition [8] was “Active” and the GI50 (SN12C) was 13.2 µM. The GI50 (HOP-62) was 4.7 µM, the GI50 (UO-31) was 0.02 µM and the GI50 (COLO 205) was 0.33 µM. For the same compound, the GI50 (HCT-116) was 4.16 µM, the GI50 (DU-145) was 10.5 µM and the GI50 (SF-539) was 12.3 µM. The GI50 (IGROV-1) was 0.03 µM.

With `COc1cc2c(=O)n(C)c3c4ccccc4nc(Cl)c3c2cc1OC` the inhibition [1] was “Active”, the solubility [5] was “soluble” and the solubility [6] was “soluble”. For the same compound, the solubility [7] was “soluble” and the inhibition [8] was “Active”.
